From ChEMBL document CHEMBL1155468, “Syntheses and evaluation of anticonvulsant profile and teratogenicity of novel amide derivatives of branched aliphatic carboxylic acids with 4-aminobenzensulfonamide” (J Med Chem, 2010)
Activity calls are given as the source filed them. The calls are words filed in the database; no cut-off is given here.

Assays:
Mus musculus [1] = test: Anticonvulsant activity in CF1 albino mouse assessed as inhibition of subcutaneous pentylenetetrazole-induced seizures at 30 mg/kg, ip after 0.5 hrs; format: functional, organism-based; design: dose 30 mg/kg
Summary of the method: (§1)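 Adult male CF no. 1 albino mice (18-25 g) dosed ip with compound suspended in 0.5% methylcellulose (0.01 mL/g). Convulsant: pentylenetetrazol dissolved in 0.9% saline as a 0.85% solution for mice, given subcutaneously.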

Mus musculus [2] = test: Anticonvulsant activity in CF1 albino mouse assessed as inhibition of subcutaneous pentylenetetrazole-induced seizures at 30 mg/kg, ip after 4 hrs; format: functional, organism-based; design: dose 30 mg/kg; summary of the method: as §1
Mus musculus [3] = test: Anticonvulsant activity in CF1 albino mouse assessed as inhibition of subcutaneous pentylenetetrazole-induced seizures at 100 mg/kg, ip after 4 hrs; format: functional, organism-based; design: dose 100 mg/kg; summary of the method: as §1
Mus musculus [4] = test: Teratogenic effect in SWV mouse assessed as resorptions at 325 mg/kg, ip administered on morning of day 8 of gestation; format: toxicity, organism-based; design: dose 325 mg/kg, route intraperitoneal; conditions: in vivo
Mus musculus [5] = test: Teratogenic effect in SWV mouse assessed as resorptions at 164 mg/kg, ip administered on morning of day 8 of gestation; format: toxicity, organism-based; design: dose 164 mg/kg, route intraperitoneal; conditions: in vivo
Mus musculus [6] = test: Teratogenic effect in SWV mouse assessed as fetuses with neural tube deffects at 325 mg/kg, ip administered on morning of day 8 of gestation; format: toxicity, organism-based; design: dose 325 mg/kg, route intraperitoneal; conditions: in vivo
Mus musculus [7] = test: Teratogenic effect in SWV mouse assessed as fetuses with neural tube deffects at 164 mg/kg, ip administered on morning of day 8 of gestation; format: toxicity, organism-based; design: dose 164 mg/kg, route intraperitoneal; conditions: in vivo
Mus musculus [8] = test: Teratogenic effect in SWV mouse assessed as live fetuses at 325 mg/kg, ip administered on morning of day 8 of gestation; format: toxicity, organism-based; design: dose 325 mg/kg, route intraperitoneal; conditions: in vivo
Mus musculus [9] = test: Teratogenic effect in SWV mouse assessed as live fetuses at 164 mg/kg, ip administered on morning of day 8 of gestation; format: toxicity, organism-based; design: dose 164 mg/kg, route intraperitoneal; conditions: in vivo
Mus musculus [10] = test: Anticonvulsant activity in CF1 albino mouse assessed as inhibition of maximal electroshock-induced seizures at 30 mg/kg, ip after 0.5 hrs; format: functional, organism-based; design: dose 30 mg/kg
Summary of the method: (§2)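 Test compounds suspended in 0.5% methylcellulose and given ip to adult male CF no. 1 albino mice (18-25 g) at 0.01 mL/g body weight before maximal electroshock challenge.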

Mus musculus [11] = test: Anticonvulsant activity in CF1 albino mouse assessed as inhibition of maximal electroshock-induced seizures at 100 mg/kg, ip after 0.5 hrs; format: functional, organism-based; design: dose 100 mg/kg; summary of the method: as §2
Mus musculus [12] = test: Anticonvulsant activity in CF1 albino mouse assessed as inhibition of maximal electroshock-induced seizures at 300 mg/kg, ip after 0.5 hrs; format: functional, organism-based; design: dose 300 mg/kg; summary of the method: as §2
Mus musculus [13] = test: Anticonvulsant activity in CF1 albino mouse assessed as inhibition of maximal electroshock-induced seizures at 30 mg/kg, ip after 4 hrs; format: functional, organism-based; design: dose 30 mg/kg; summary of the method: as §2
Mus musculus [14] = test: Anticonvulsant activity in CF1 albino mouse assessed as inhibition of maximal electroshock-induced seizures at 100 mg/kg, ip after 4 hrs; format: functional, organism-based; design: dose 100 mg/kg; summary of the method: as §2
Mus musculus [15] = test: Anticonvulsant activity in CF1 albino mouse assessed as inhibition of maximal electroshock-induced seizures at 300 mg/kg, ip after 4 hrs; format: functional, organism-based; design: dose 300 mg/kg; summary of the method: as §2
Mus musculus [16] = test: Anticonvulsant activity in CF1 albino mouse assessed as inhibition of subcutaneous pentylenetetrazole-induced seizures at 300 mg/kg, ip after 4 hrs; format: functional, organism-based; design: dose 300 mg/kg; summary of the method: as §1
Mus musculus [17] = test: Neurotoxicity in CF1 albino mouse assessed as motor impairment at 30 mg/kg, ip after 0.5 hrs; format: toxicity, organism-based; design: dose 30 mg/kg, route intraperitoneal; conditions: in vivo
Mus musculus [18] = test: Neurotoxicity in CF1 albino mouse assessed as motor impairment at 100 mg/kg, ip after 0.5 hrs; format: toxicity, organism-based; design: dose 100 mg/kg, route intraperitoneal; conditions: in vivo
Mus musculus [19] = test: Neurotoxicity in CF1 albino mouse assessed as motor impairment at 30 mg/kg, ip after 4 hrs; format: toxicity, organism-based; design: dose 30 mg/kg, route intraperitoneal; conditions: in vivo
Mus musculus [20] = test: Neurotoxicity in CF1 albino mouse assessed as motor impairment at 100 mg/kg, ip after 4 hrs; format: toxicity, organism-based; design: dose 100 mg/kg, route intraperitoneal; conditions: in vivo
Rattus norvegicus [21] = species on record: Rattus norvegicus; test: Protective index, ratio of TD50 for rat to ED50 for maximal electroshock-induced rat seizure model
Rattus norvegicus [22] = test: Neurotoxicity in Sprague-Dawley rat assessed as motor impairment at 30 mg/kg, po after 0.25 to 4 hrs; conditions: in vivo
Rattus norvegicus [23] = test: Anticonvulsant activity in po dosed rat assessed as inhibition of maximal electroshock-induced seizures
Rattus norvegicus [24] = test: Anticonvulsant activity in Sprague-Dawley rat assessed as inhibition of maximal electroshock-induced seizures at 30 mg/kg, po after 1 hr
Rattus norvegicus [25] = test: Anticonvulsant activity in Sprague-Dawley rat assessed as inhibition of maximal electroshock-induced seizures at 30 mg/kg, po after 4 hrs
Rattus norvegicus [26] = test: Anticonvulsant activity in Sprague-Dawley rat assessed as inhibition of maximal electroshock-induced seizures at 30 mg/kg, po after 30 mins
Rattus norvegicus [27] = test: Anticonvulsant activity in Sprague-Dawley rat assessed as inhibition of maximal electroshock-induced seizures at 30 mg/kg, po after 15 mins
Mus musculus [28] = test: Anticonvulsant activity in CF1 albino mouse assessed as inhibition of subcutaneous pentylenetetrazole-induced seizures at 100 mg/kg, ip after 0.5 hrs; format: functional, organism-based; design: dose 100 mg/kg; summary of the method: as §1
Mus musculus [29] = test: Anticonvulsant activity in CF1 albino mouse assessed as inhibition of subcutaneous pentylenetetrazole-induced seizures at 300 mg/kg, ip after 0.5 hrs; format: functional, organism-based; design: dose 300 mg/kg; summary of the method: as §1
Mus musculus [30] = test: Teratogenic effect in SWV mouse assessed as resorptions at 486 mg/kg, ip administered on morning of day 8 of gestation; format: toxicity, organism-based; design: dose 486 mg/kg, route intraperitoneal; conditions: in vivo
Summary of the method: (§3)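 SWV inbred mice: two-month-old nulligravid females mated overnight with males and checked for vaginal plugs next morning; gestation onset taken as 10 p.m. the previous night. On gestation day 8.5 each dam got one ip injection, 0.55–2.7 mmol/kg, in 25% aqueous Cremophor EL (vehicle controls dosed alike), 10 μL/g body weight. Litters and implants tallied; resorptions and live fetuses reported as counts with percentages.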

Mus musculus [31] = test: Teratogenic effect in SWV mouse assessed as resorptions at 294 mg/kg, ip administered on morning of day 8 of gestation; format: toxicity, organism-based; design: dose 294 mg/kg, route intraperitoneal; conditions: in vivo; summary of the method: as §3
Mus musculus [32] = test: Teratogenic effect in SWV mouse assessed as resorptions at 148 mg/kg, ip administered on morning of day 8 of gestation; format: toxicity, organism-based; design: dose 148 mg/kg, route intraperitoneal; conditions: in vivo; summary of the method: as §3
Mus musculus [33] = test: Teratogenic effect in SWV mouse assessed as fetuses with neural tube deffects at 486 mg/kg, ip administered on morning of day 8 of gestation; format: toxicity, organism-based; design: dose 486 mg/kg, route intraperitoneal; conditions: in vivo
Summary of the method: (§4)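 Two-month-old nulligravid SWV females were mated overnight and checked for vaginal plugs the next morning; gestation onset was set at 10 p.m. the previous night. On gestation day 8.5, each dam received a single ip injection (0.55-2.7 mmol/kg range) or vehicle (25% aqueous Cremophor EL) at 10 μL/g body weight. Litters were scored for implants, resorptions, live and dead fetuses, and fetuses with neural tube defects.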

Mus musculus [34] = test: Teratogenic effect in SWV mouse assessed as fetuses with neural tube deffects at 294 mg/kg, ip administered on morning of day 8 of gestation; format: toxicity, organism-based; design: dose 294 mg/kg, route intraperitoneal; conditions: in vivo; summary of the method: as §4
Mus musculus [35] = test: Teratogenic effect in SWV mouse assessed as live fetuses at 486 mg/kg, ip administered on morning of day 8 of gestation; format: toxicity, organism-based; design: dose 486 mg/kg, route intraperitoneal; conditions: in vivo; summary of the method: as §3
Mus musculus [36] = test: Teratogenic effect in SWV mouse assessed as live fetuses at 294 mg/kg, ip administered on morning of day 8 of gestation; format: toxicity, organism-based; design: dose 294 mg/kg, route intraperitoneal; conditions: in vivo; summary of the method: as §4
Mus musculus [37] = test: Teratogenic effect in SWV mouse assessed as live fetuses at 148 mg/kg, ip administered on morning of day 8 of gestation; format: toxicity, organism-based; design: dose 148 mg/kg, route intraperitoneal; conditions: in vivo; summary of the method: as §4
Mus musculus [38] = test: Neurotoxicity in CF1 albino mouse assessed as motor impairment at 300 mg/kg, ip after 0.5 hrs; format: toxicity, organism-based; design: dose 300 mg/kg, route intraperitoneal; conditions: in vivo
Mus musculus [39] = test: Neurotoxicity in CF1 albino mouse assessed as motor impairment at 300 mg/kg, ip after 4 hrs; format: toxicity, organism-based; design: dose 300 mg/kg, route intraperitoneal; conditions: in vivo
Rattus norvegicus [40] = test: Anticonvulsant activity in Sprague-Dawley rat assessed as inhibition of maximal electroshock-induced seizures at 30 mg/kg, po after 2 hrs

Structure (SMILES)	Activity (Mus musculus [1])	Activity (Mus musculus [2])	Activity (Mus musculus [3])	Activity (Mus musculus [10])	Activity (Mus musculus [13])	Activity (Mus musculus [15])	Activity (Mus musculus [16])	Activity (Mus musculus [17])	Activity (Mus musculus [18])	Activity (Mus musculus [19])	Activity (Mus musculus [20])	Ratio TD50/ED50 (Rattus norvegicus [21])	Activity (Rattus norvegicus [22])	ED50 (Rattus norvegicus [23])	Activity (Rattus norvegicus [25])	other results
CCCCC(CC)C(=O)Nc1ccc(S(N)(=O)=O)cc1 (stereo not given)	inactive	inactive	inactive	inactive	inactive	Active	inactive	Non-toxic	Non-toxic	Non-toxic	Non-toxic	>21	Non-toxic	23.9 mg/kg	Active	Activity (Mus musculus [4]): 74.2%; Activity (Mus musculus [5]): 19.2%; Activity (Mus musculus [6]): 14.7%; Activity (Mus musculus [7]): 5.2%; Activity (Mus musculus [8]): 25.8%; Activity (Mus musculus [9]): 80.8%; Activity (Mus musculus [11]): Active; Activity (Mus musculus [12]): Active; Activity (Mus musculus [14]): Active; Activity (Rattus norvegicus [24]): Active; Activity (Rattus norvegicus [26]): inactive; Activity (Rattus norvegicus [27]): inactive
CC(C)(C)CC(=O)Nc1ccc(S(N)(=O)=O)cc1	inactive	inactive	inactive	inactive	inactive	Active	inactive	Non-toxic	Non-toxic	Non-toxic	Non-toxic	>53.2	Non-toxic	9.4 mg/kg	Active	Activity (Mus musculus [28]): inactive; Activity (Mus musculus [29]): inactive; Activity (Mus musculus [30]): 8.9%; Activity (Mus musculus [31]): 8.4%; Activity (Mus musculus [32]): 8.6%; Activity (Mus musculus [33]): 15%; Activity (Mus musculus [34]): 3.7%; Activity (Mus musculus [35]): 91.1%; Activity (Mus musculus [36]): 91.6%; Activity (Mus musculus [37]): 91.4%; Activity (Mus musculus [38]): Non-toxic; Activity (Mus musculus [39]): Non-toxic; Activity (Rattus norvegicus [40]): Active
